ChEMBL document CHEMBL1142420, “Synthesis and DNA-cleaving activity of lactenediynes conjugated with DNA-complexing moieties” (2008)

What was measured:
[1] = Cytotoxicity against human HS 578T cells after 48 hrs by SRB assay; type: functional
In short: (§1)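 Run at NCI: cell lines exposed 48 h to a range of concentrations, with untreated controls under identical conditions. Growth measured by sulforhodamine B staining with colorimetric read-out. Percent growth computed from test, time-zero and control absorbances. GI50, TGI and LC50 read from PG versus log10 molar concentration as the concentrations giving PG = 50, 0 and -50.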

UACC-257 = assay: Cytotoxicity against human UACC257 cells after 48 hrs by SRB assay; type: functional; details: UACC-257, 48 h; in short: as §1
T47D = assay: Cytotoxicity against human T47D cells after 48 hrs by SRB assay; type: functional; in short: as §1
SF-539 = assay: Cytotoxicity against human SF539 cells after 48 hrs by SRB assay; type: functional; details: SF-539, 48 h; in short: as §1
SNB-19 = assay: Cytotoxicity against human SNB19 cells after 48 hrs by SRB assay; type: functional; details: SNB-19, 48 h
In short: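 Run at NCI: cells exposed 48 h to a range of concentrations, with untreated controls under identical conditions. Growth measured by sulforhodamine B staining with colorimetric read-out. Percent growth (PG) calculated from absorbance at 48 h with drug, at time zero, and at 48 h without drug. Log molar concentration plotted against PG; GI50 at PG = 50, TGI at PG = 0, LC50 at PG = −50.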

MCF7 = assay: Cytotoxicity against human MCF7 cells after 48 hrs by SRB assay; type: functional; details: MCF7, 48 h; in short: as §1
HCT-116 = assay: Cytotoxicity against human HCT116 cells after 48 hrs by SRB assay; type: functional; details: HCT-116, 48 h; in short: as §1
SK-MEL-2 = assay: Cytotoxicity against human SK-MEL-2 cells after 48 hrs by SRB assay; type: functional; details: SK-MEL-2, 48 h; in short: as §1
MDA-MB-231 = assay: Cytotoxicity against human MDA-MB-231 cells after 48 hrs by SRB assay; type: functional; details: MDA-MB-231, 48 h; in short: as §1
NCI-H226 = assay: Cytotoxicity against human NCI-H226 cells after 48 hrs by SRB assay; type: functional; details: NCI-H226, 48 h; in short: as §1
Escherichia coli = assay: Induction of plasmid pBR322 DNA cleavage assessed as concentration required to cleave 50% of DNA after 24 hrs by gel electrophoresis
In short: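 Supercoiled pBR322 (90% form I) diluted to 50 µg/mL (75 µM/bp) in pH 7.5 Tris 40 mM/EDTA 4 mM. Incubated 24 h at 37 °C, then run on agarose gel with ethidium bromide and viewed at 302 nm. Form I versus II+III quantified by densitometry after subtracting form II present in the control.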

CAKI-1 = assay: Cytotoxicity against human CAKI1 cells after 48 hrs by SRB assay; type: functional; details: CAKI-1, 48 h; in short: as §1
KM12 = assay: Cytotoxicity against human KM12 cells after 48 hrs by SRB assay; type: functional; details: KM12, 48 h; in short: as §1
786-0 = assay: Cytotoxicity against human 786-0 cells after 48 hrs by SRB assay; type: functional; details: 786-0, 48 h; in short: as §1
OVCAR-5 = assay: Cytotoxicity against human OVCAR5 cells after 48 hrs by SRB assay; type: functional; details: OVCAR-5, 48 h; in short: as §1
HT-29 = assay: Cytotoxicity against human HT29 cells after 48 hrs by SRB assay; type: functional; details: HT-29, 48 h; in short: as §1
HCT-15 = assay: Cytotoxicity against human HCT15 cells after 48 hrs by SRB assay; type: functional; details: HCT-15, 48 h; in short: as §1
HOP-62 = assay: Cytotoxicity against human HOP62 cells after 48 hrs by SRB assay; type: functional; details: HOP-62, 48 h; in short: as §1
MDA-N = assay: Cytotoxicity against human MDA-N cells after 48 hrs by SRB assay; type: functional; in short: as §1
[2] = read-out: Log LC50 (the source's name) (converted)

## CC(=O)O[C@@H]1C#C/C=C\C#CC[C@H]2C(=O)N(C(=O)OC(C)(C)C)[C@H]12
[1]
  GI50: 53.7 µM
[1]; [2]
  CC50: > 100 µM
[1]; read-out: Log TGI (converted)
  TGI: > 100 µM
UACC-257; [2]
  CC50: > 100 µM
UACC-257; read-out: Log TGI (converted)
  TGI: > 100 µM
UACC-257; read-out: pGI50 (converted)
  GI50: 18.2 µM
T47D
  GI50: 100 µM
T47D; [2]
  CC50: > 100 µM
T47D; read-out: Log TGI (converted)
  TGI: > 100 µM
SF-539
  GI50: 0.724 µM
SF-539; [2]
  CC50: 25.7 µM
SF-539; read-out: Log TGI (converted)
  TGI: 5.37 µM
SNB-19; [2]
  CC50: > 100 µM
SNB-19; read-out: Log TGI (converted)
  TGI: > 100 µM
MCF7
  GI50: 1.1 µM
MCF7; [2]
  CC50: > 100 µM
MCF7; read-out: Log TGI (converted)
  TGI: > 100 µM
HCT-116
  GI50: 25.7 µM
HCT-116; [2]
  CC50: > 100 µM
HCT-116; read-out: Log TGI (converted)
  TGI: > 100 µM
SK-MEL-2
  GI50: 47.9 µM
SK-MEL-2; [2]
  CC50: > 100 µM
SK-MEL-2; read-out: Log TGI (converted)
  TGI: > 100 µM
MDA-MB-231
  GI50: > 100 µM
MDA-MB-231; [2]
  CC50: > 100 µM
MDA-MB-231; read-out: Log TGI (converted)
  TGI: > 100 µM
NCI-H226
  GI50: 39.8 µM
Escherichia coli
  CS50: 40 µM
CAKI-1
  GI50: 0.355 µM
CAKI-1; [2]
  CC50: 60.3 µM
CAKI-1; read-out: Log TGI (converted)
  TGI: 6.46 µM
KM12
  GI50: > 100 µM
KM12; [2]
  CC50: > 100 µM
KM12; read-out: Log TGI (converted)
  TGI: > 100 µM
786-0
  GI50: 11.5 µM
786-0; [2]
  CC50: > 100 µM
786-0; read-out: Log TGI (converted)
  TGI: 69.2 µM
OVCAR-5
  GI50: > 100 µM
OVCAR-5; [2]
  CC50: > 100 µM
OVCAR-5; read-out: Log TGI (converted)
  TGI: > 100 µM
HT-29
  GI50: > 100 µM
HT-29; [2]
  CC50: > 100 µM
HT-29; read-out: Log TGI (converted)
  TGI: > 100 µM
HCT-15; [2]
  CC50: > 100 µM
HCT-15; read-out: Log TGI (converted)
  TGI: > 100 µM
HCT-15; read-out: pGI50 (converted)
  GI50: 40.7 µM
HOP-62
  GI50: 5.01 µM
HOP-62; [2]
  CC50: > 100 µM
HOP-62; read-out: Log TGI (converted)
  TGI: 38 µM
MDA-N
  GI50: 87.1 µM
MDA-N; [2]
  CC50: > 100 µM
MDA-N; read-out: Log TGI (converted)
  TGI: > 100 µM
